# ABCG2 block – inhibitors of human ABCG2 transporter, ABCB1 counter-screen. AID 1325. inhibition, % at 6.6 µM. Q9UNQ0. actives 0.1% (n = 190,000). IgMXP3 cells, JC-1 efflux, flow cytometry;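 active = inhibition above 80%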;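 also: 0% = DMSO and 100% = nicardipine control wells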
#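 Test system: IgMXP3 (ABCG2) plus far-red-tagged CCRF-Adr (ABCB1) cells. Reagent: JC-1 dye as substrate. Timing: 10 min exposure at 25 °C with rotation, no wash. Measured by: flow cytometric JC-1 green MFI at 530 nm. Read-out: percent efflux inhibition, scaled nicardipine 100% to DMSO 0%. Control set: nicardipine and DMSO wells.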
# Arbovirus anti – blocks arbovirus infection; arbovirus infection cell-based antiviral screen; inhibition, % at 10 µM; actives 0.37% (n = 200,000); AID 1251; in the data active = inhibition above about 30%
# Autophagy mod – autophagy modulation, high-content screen | AID 463193 | calls only at 10 µM (by protocol) | MEF GFP-LC3 puncta imaging; test concentration mostly 10 µM | actives 0.98% (n = 190,000);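 active = percentage of spot-positive cells more than 3 SD above its plate mean, without a fluorescence outlier flag or 80% toxicity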;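 also: spot-positive cell cutoff set from DMSO-treated cells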
# MT stabilize HCS – microtubule stabilization, imaging screen; % tubulin-high responders, % at 10 µM; actives 0.83% (n = 200,000); HeLa tubulin immunostaining HCS, 24 h; share of cells brighter than vehicle mean+2SD;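 active = plate Z-score above 3 for both tubulin-high and condensed-nucleus cell shares, with cell loss under 80%, at 10 µM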;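 also: anti alpha tubulin signal scored within the nucleus-defined area of each cell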
# bCat nuc transl – beta-catenin nuclear translocation modulation. HeLa beta-catenin nuclear translocation, immunofluorescence imaging. nuclear translocation activity, % at 5 µM. actives 0.3% (n = 190,000);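 active = nuclear translocation activity above 50% at 5 µM, with a well cell count of 50 or more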;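 also: per-cell ratio of nuclear to cytoplasmic median beta-catenin stain intensity; plate controls were DMSO negative control for no effect and GSK-3 inhibitor IX positive control for full effect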
#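 Test system: HeLa cells, endogenous beta-catenin; Compound: single 5 µM dose plus 0.02–20 µM confirmation series; Times: compound exposure 24 h at 37°C; Signal: fluorescence imaging of beta-catenin antibody stain plus DAPI; Read-out: % activation, nuclear-to-cytoplasmic median beta-catenin signal ratio per cell.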
# ABCB1 block – blocks JC-1 efflux by human ABCB1 transporter. inhibition, % at 6.6 µM. actives 0.067% (n = 190,000). AID 1326. CCRF-Adr cells, flow cytometry. P08183; in the data active = inhibition above about 40%;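 also: 0% = vehicle and 100% = reference inhibitor; higher value means more JC-1 retained so stronger ABCB1 efflux block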
# Target sequence (P08183 whole entry, looked up): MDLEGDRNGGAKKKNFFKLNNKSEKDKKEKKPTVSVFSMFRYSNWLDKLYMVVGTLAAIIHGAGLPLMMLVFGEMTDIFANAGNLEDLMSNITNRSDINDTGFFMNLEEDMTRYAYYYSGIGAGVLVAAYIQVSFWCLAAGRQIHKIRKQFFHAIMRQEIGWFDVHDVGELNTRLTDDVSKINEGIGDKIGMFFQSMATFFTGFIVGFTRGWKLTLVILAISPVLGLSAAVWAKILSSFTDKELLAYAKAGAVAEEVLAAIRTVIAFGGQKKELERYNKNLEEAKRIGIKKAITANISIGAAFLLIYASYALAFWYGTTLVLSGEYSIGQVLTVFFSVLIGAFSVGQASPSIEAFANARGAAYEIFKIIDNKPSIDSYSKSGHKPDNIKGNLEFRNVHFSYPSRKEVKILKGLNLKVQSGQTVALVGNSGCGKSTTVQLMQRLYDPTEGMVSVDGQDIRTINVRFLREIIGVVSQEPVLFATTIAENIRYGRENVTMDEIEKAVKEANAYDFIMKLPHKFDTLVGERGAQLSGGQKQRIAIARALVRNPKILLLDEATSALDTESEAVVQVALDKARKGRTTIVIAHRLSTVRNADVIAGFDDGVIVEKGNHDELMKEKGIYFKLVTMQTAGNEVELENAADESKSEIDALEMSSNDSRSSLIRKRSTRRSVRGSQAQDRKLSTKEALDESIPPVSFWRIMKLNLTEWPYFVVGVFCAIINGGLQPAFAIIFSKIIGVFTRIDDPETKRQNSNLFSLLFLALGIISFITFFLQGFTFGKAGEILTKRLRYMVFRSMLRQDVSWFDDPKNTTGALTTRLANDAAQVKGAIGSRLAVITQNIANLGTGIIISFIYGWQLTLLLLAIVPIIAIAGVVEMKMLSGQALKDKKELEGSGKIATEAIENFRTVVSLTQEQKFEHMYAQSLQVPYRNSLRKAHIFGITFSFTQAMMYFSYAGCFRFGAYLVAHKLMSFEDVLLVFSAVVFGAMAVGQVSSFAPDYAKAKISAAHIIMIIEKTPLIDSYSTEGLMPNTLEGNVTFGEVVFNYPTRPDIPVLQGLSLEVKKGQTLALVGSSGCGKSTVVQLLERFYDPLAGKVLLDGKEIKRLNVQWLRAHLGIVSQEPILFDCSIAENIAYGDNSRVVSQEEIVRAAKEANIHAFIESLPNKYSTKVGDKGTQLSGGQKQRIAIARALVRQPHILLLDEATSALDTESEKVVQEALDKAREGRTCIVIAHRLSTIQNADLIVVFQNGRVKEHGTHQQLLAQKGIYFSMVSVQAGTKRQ
# The depositor's hits bear a star; i = inactive; x = no result shown; + = active, no number. Sampled rows, rich in hits. Any-hit rate of the full collection: about 2.1%.
SMILES,ABCG2 block,Arbovirus anti,Autophagy mod,MT stabilize HCS,bCat nuc transl,ABCB1 block
CC(C)c1ccc(/C=N/NC(=O)c2ccccn2)cc1,x,x,x,x,1,x
Cc1cc(Nc2ccccc2)n(C(=O)c2ccccc2)n1,4,4,i,1,-6,1
C=CCSc1nnc(C)c(/C=C/Nc2ccc(Cl)cc2)n1,5,-5,+,3,-6,0
COc1ccnc(Oc2ccc(F)cc2)c1C(=O)N/C=N/OCc1ccc(F)cc1,0,-2,i,5,0,0
CC(C)=CCC/C(C)=C/CC(C)(C)CNCCN1CCNCC1,0,-30,i,8,0,0
O=C(CC1C(=O)NCCN1Cc1cccc(Oc2ccccc2)c1)NCC1CCOCC1 (stereo not given),1,0,i,1,0,0
CCCCn1cnc2c(c(-c3ccccc3)c(-c3ccccc3)n2Cc2ccco2)c1=N,x,x,x,x,0,x
Cc1ccc(Cl)c(OCC(O)CN(CCO)CCO)c1 (stereo not given),0,-2,i,3,-4,0
CCN1C(=O)/C(=C/c2ccc(C)s2)SC1=Nc1ccc(OC)cc1,4,-9,i,33*,5,1
CCCC1=NN(c2ccc([N+](=O)[O-])cc2)C(=O)/C1=C/N(C)C,27,17,i,4,0,1
COc1ccc(C2c3[nH]c4ccccc4c3CCN2Cc2cccn2-c2ncccn2)cc1C (stereo not given),-2,-10,+,2,-2,-1
CN(C)CCCN(C(=O)c1cc2ccccc2oc1=O)c1nc2ccc(F)cc2s1,7,5,i,9,-2,3
O=C1NC(c2ccccc2Cl)Nc2ccccc21 (stereo not given),4,-20,i,27*,-1,1
N/C(=N\OC(=O)c1ccc(Cl)cc1[N+](=O)[O-])c1cccnc1,x,x,x,x,-2,x
CC1(C)CC(CC(=O)Nc2ccccn2)C(=O)O1 (stereo not given),1,2,i,3,2,0
CC1(C)CC(=O)C(CC2=C(O)CC(C)(C)CC2=O)=C(O)C1,-3,5,+,2,0,-1
CSc1nc2ccc(NS(=O)(=O)c3ccc4c(c3)OCCO4)cc2s1,2,32*,i,4,-5,1
CC(C)N(Cc1cnn(C)c1)Cc1nc(Cc2ccccc2Cl)no1,1,5,i,1,1,0
CC(=O)Nc1ccc(NS(=O)(=O)c2cc([N+](=O)[O-])ccc2C)cc1,2,5,i,2,-2,1
CN(C)/C=N/C1=C(C#N)C(c2cccs2)c2ccc3ccccc3c2O1 (stereo not given),11,-12,i,16*,-6,1
Cc1ccc(CSc2nnc(NC(=O)C3COc4ccccc4O3)s2)cc1 (stereo not given),19,56*,i,3,0,-1
O=C(CCn1c(=O)oc2ccccc21)N1CCCCCC1,15,-5,i,3,-2,1
CCOC(=O)Cc1cc(=O)c2c(=O)n(-c3ccccc3)[nH]c2[nH]1,-1,7,i,2,-2,0
COc1cccc2cc(C(C)N(CCCN3CCOCC3)C(=S)Nc3ccc(C)cc3)oc12 (stereo not given),2,9,i,2,2,1
Cc1cccc(NC(=O)c2nc[nH]c2C(=O)N[C@@H](C)C(=O)OC(C)(C)C)c1,x,x,x,x,0,x
SMILES,ABCG2 block,Arbovirus anti,Autophagy mod,MT stabilize HCS,bCat nuc transl,ABCB1 block
COc1cccc2sc(Nc3nnc(-c4ccc(F)cc4)o3)nc12,-5,-23,i,9,0,-3
COc1ccc(S(=O)(=O)N2CCN(c3ccccc3OC)CC2)cc1OC,4,49*,i,1,-1,1
NS(=O)(=O)c1cccc(NC(=O)CSc2nc3ccccc3c(=O)n2CCCN2CCOCC2)c1,5,6,+,4,2,1
COCCOC(=O)c1[nH]c2c(c1C)C(=O)CC(c1cccs1)C2 (stereo not given),9,-12,+,23*,21,1
C(=N\Nc1ncnc2ccccc12)/c1ccccc1,0,8,+,2,0,0
Cc1ccc(OCCn2cnc3cc([N+](=O)[O-])ccc3c2=O)cc1,13,8,+,5,0,2
COc1ccc(NC(=O)c2ccc(F)cc2)cc1S(=O)(=O)Nc1cc(C)ccc1Br,-4,-10,i,16*,1,0
CCOC(=O)c1c(NC(=O)CSc2ccccc2C(=O)O)sc(C)c1C,1,33*,i,3,0,0
CC1CN(c2nc3ccccn3c(=O)c2C=O)CC(C)O1 (stereo not given),4,7,i,3,-2,1
CCCCOc1ccc(Br)cc1/C(C)=N/NC1=NCCN1,1,-36,+,8,52*,0
O=C(c1ccc(Oc2ccc(C(F)(F)F)cc2[N+](=O)[O-])cc1)N1CCOCC1,3,-1,i,1,x,1
CCCNC(=O)COC(=O)c1ccccc1C(=O)c1ccc(Cl)c([N+](=O)[O-])c1,1,-29,i,4,-1,4
CCCCc1ccc(S(=O)(=O)Nc2cc(C)on2)cc1,0,14,i,4,-1,0
O=C(Nc1nc2ccc(S(=O)(=O)N3CCCC3)cc2s1)C1CCCCC1,-1,-17,+,34*,3,-1
Cn1cc(C(=O)N2CCc3ccccc3C2)c(=O)c2cc(S(=O)(=O)N3CCCCC3)ccc21,-10,3,i,2,-1,-2
CCOc1ccccc1N1CC(O)=C(c2nc3ccccc3s2)C1=N,6,-3,+,28*,10,2
COCCCN=C1NN=C(c2cc(C)n(-c3ccccc3F)c2C)CS1,1,-12,i,19*,92*,3
Cc1cccc(C)c1OCC(=O)N/N=C/c1ccc2c(c1)OCO2,17,-18,i,32*,82*,0
CN(C)c1ccc(CNC(=O)C2CCC(CNc3c(N4CCCCC4)c(=O)c3=O)CC2)cc1 (stereo not given),x,x,x,x,1,x
COc1ccc(S(=O)(=O)NC2CCCCC2)cc1-n1cnnn1,2,1,i,1,3,0
C=CCNc1sc(C(=O)c2ccc(Br)s2)c(N)c1C#N,-1,2,+,2,-17,0
COc1ccccc1N1CCN(S(=O)(=O)c2ccccc2)CC1,-1,-5,i,4,0,0
CCCCCNc1nc2ccccc2nc1NS(=O)(=O)c1cccs1,3,32*,i,1,-1,1

# Compound activity from PubChem.
